Data published in ChEMBL document CHEMBL1121371, “Antihypertensive 5,6-diarylpyridazin-3-ones” (1980).
Where “and” joins values, the source holds several entries; their conditions need not be identical. Equal entries are not always repeated. Calls of active or inactive are those of the source. The calls are words filed in the database; no cut-off is given here.

Columns and labels:
Rattus norvegicus [1] = assay: Antihypertensive activity in spontaneously hypertensive rats was measured as average blood pressure at 100 mg/kg, p.o. after 4 hours of postdose-1; type: functional; settings: route oral
How it was run: (§1)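 Spontaneously hypertensive rats aged 12 to 16 weeks, in groups of five with systolic pressure of 170 mmHg or more. Oral dosing as a solution or suspension in 0.25% methylcellulose, 5 mL/kg, with a vehicle control group. Tail-cuff systolic pressure was read predose and 4 and 24 h after each of two doses. Values were compared with predose by Student's t test.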

Rattus norvegicus [2] = assay: Antihypertensive activity in spontaneously hypertensive rats was measured as average blood pressure at 100 mg/kg, p.o. after 4 hours of postdose-1.; type: functional; settings: route oral; how it was run: as §1
Rattus norvegicus [3] = assay: Antihypertensive activity in spontaneously hypertensive rats was measured as average blood pressure at 100 mg/kg, p.o. before predose; type: functional; settings: route oral; how it was run: as §1
Rattus norvegicus [4] = assay: Antihypertensive activity in spontaneously hypertensive rats was measured as average blood pressure at 100 mg/kg, po after 24 hours of postdose-2; type: functional; how it was run: as §1
Rattus norvegicus [5] = assay: Antihypertensive activity in spontaneously hypertensive rats was measured as average blood pressure at 100 mg/kg, p.o. after 24 hours of postdose-1.; type: functional; settings: route oral; how it was run: as §1
Rattus norvegicus [6] = assay: Antihypertensive activity in spontaneously hypertensive rats was measured as average blood pressure at 100 mg/kg, p.o. after 4 hours of postdose-2; type: functional; settings: route oral; how it was run: as §1
Rattus norvegicus [7] = assay: Antihypertensive activity in spontaneously hypertensive rats was measured as average blood pressure at 30 mg/kg, po after 4 hours of postdose-1.; type: functional; how it was run: as §1
Rattus norvegicus [8] = assay: Antihypertensive activity in spontaneously hypertensive rats was measured as average blood pressure at 30 mg/kg, p.o. before predose; type: functional; settings: route oral; how it was run: as §1
Rattus norvegicus [9] = assay: Antihypertensive activity in spontaneously hypertensive rats was measured as average blood pressure at 30 mg/kg, p.o. after 24 hours of postdose-2; type: functional; settings: route oral; how it was run: as §1
Rattus norvegicus [10] = assay: Antihypertensive activity in spontaneously hypertensive rats was measured as average blood pressure at 10 mg/kg, p.o. after 4 hours of postdose-1.; type: functional; settings: route oral; how it was run: as §1
Rattus norvegicus [11] = assay: Antihypertensive activity in spontaneously hypertensive rats was measured as average blood pressure at 10 mg/kg, p.o. after 24 hours of postdose-1; type: functional; settings: route oral; how it was run: as §1
Rattus norvegicus [12] = assay: Antihypertensive activity in spontaneously hypertensive rats was measured as average blood pressure at 30 mg/kg, p.o. after 24 hours of postdose-1; type: functional; settings: route oral; how it was run: as §1
Rattus norvegicus [13] = assay: Antihypertensive activity in spontaneously hypertensive rats was measured as average blood pressure at 30 mg/kg, p.o. after 4 hours of postdose-2; type: functional; settings: route oral; how it was run: as §1
Rattus norvegicus [14] = assay: Antihypertensive activity in spontaneously hypertensive rats was measured as average blood pressure at 10 mg/kg, p.o. after 4 hours of postdose-2; type: functional; settings: route oral; how it was run: as §1
Rattus norvegicus [15] = assay: Antihypertensive activity in spontaneously hypertensive rats was measured as average blood pressure at 10 mg/kg, p.o. before predose; type: functional; settings: route oral; how it was run: as §1
Rattus norvegicus [16] = assay: Antihypertensive activity in spontaneously hypertensive rats was measured as average blood pressure at 10 mg/kg, p.o. after 24 hours of postdose-2; type: functional; settings: route oral; how it was run: as §1
Rattus norvegicus [17] = species: Rattus norvegicus; assay: Antihypertensive activity in spontaneously hypertensive rats was measured as decrease in heart rate; (-)=decreased heart rate; type: functional, organism-based
Rattus norvegicus [18] = assay: Antihypertensive activity in spontaneously hypertensive rats was measured as average blood pressure at 25 mg/kg, p.o. after 4 hours of postdose-2; type: functional; settings: route oral; how it was run: as §1
Rattus norvegicus [19] = assay: Antihypertensive activity in spontaneously hypertensive rats was measured as average blood pressure at 25 mg/kg, p.o. before predose; type: functional; settings: route oral; how it was run: as §1
Rattus norvegicus [20] = assay: Antihypertensive activity in spontaneously hypertensive rats was measured as average blood pressure at 25 mg/kg, p.o. after 24 hours of postdose-2; type: functional; settings: route oral; how it was run: as §1
Rattus norvegicus [21] = assay: Antihypertensive activity in spontaneously hypertensive rats was measured as average blood pressure at 25 mg/kg, p.o. after 24 hours of postdose-1; type: functional; settings: route oral; how it was run: as §1
Rattus norvegicus [22] = assay: Antihypertensive activity in spontaneously hypertensive rats was measured as average blood pressure at 25 mg/kg, p.o. after 4 hours of postdose-1.; type: functional; settings: route oral; how it was run: as §1
Rattus norvegicus [23] = assay: Antihypertensive activity in spontaneously hypertensive rats was measured as increase in heart rate at 100 mg/kg peroral dose; (+)=Increased heart rate; type: functional, organism-based; design: dose 100 mg/kg
Rattus norvegicus [24] = assay: Antihypertensive activity in spontaneously hypertensive rats was measured as change in heart rate at 100 mg/kg peroral dose; No significant change is heart rate; type: functional; settings: route oral
Rattus norvegicus [25] = assay: Antihypertensive activity in spontaneously hypertensive rats was measured as average blood pressure at 100 mg/kg, p.o. after 24 hours of postdose; type: functional; settings: route oral; how it was run: as §1
Rattus norvegicus [26] = assay: Antihypertensive activity in spontaneously hypertensive rats was measured as average blood pressure at 100 mg/kg, p.o. after 4 hours of postdose; type: functional; settings: route oral; how it was run: as §1

SMILES	BP (Rattus norvegicus [1])	BP (Rattus norvegicus [2])	BP (Rattus norvegicus [7])	BP (Rattus norvegicus [3])	BP (Rattus norvegicus [4])	BP (Rattus norvegicus [8])	BP (Rattus norvegicus [9])	BP (Rattus norvegicus [5])	BP (Rattus norvegicus [12])	BP (Rattus norvegicus [13])	BP (Rattus norvegicus [6])	other results
CC(=O)c1c(-c2ccc(Cl)cc2)c(-c2ccc(Cl)cc2)nn(CCN2CCOCC2)c1=O	140 mmHg	230 mmHg										BP (Rattus norvegicus [3]; 100 mg/kg): 239 mmHg and 201 mmHg; BP (Rattus norvegicus [4]; 100 mg/kg): 222 mmHg and 177 mmHg; BP (Rattus norvegicus [5]; 100 mg/kg): 201 mmHg and 161 mmHg; BP (Rattus norvegicus [6]; 100 mg/kg): 199 mmHg and 146 mmHg
CC(=O)c1c(-c2ccc(Cl)cc2)c(-c2ccc(Cl)cc2)nn(CCN=C(C)C)c1=O		203 mmHg	201 mmHg	209 mmHg	164 mmHg	211 mmHg	198 mmHg	158 mmHg	196 mmHg	190 mmHg	134 mmHg	BP (Rattus norvegicus [10]): 214 mmHg; BP (Rattus norvegicus [11]): 208 mmHg; BP (Rattus norvegicus [14]): 205 mmHg; BP (Rattus norvegicus [15]): 210 mmHg; BP (Rattus norvegicus [16]): 209 mmHg
CC(=O)c1c(-c2ccc(Cl)cc2)c(-c2ccc(Cl)cc2)nn(CCN2CCCC2)c1=O	155 mmHg		200 mmHg	192 mmHg	146 mmHg	212 mmHg	199 mmHg	138 mmHg	187 mmHg	191 mmHg	142 mmHg	BP (Rattus norvegicus [17]): inactive; BP (Rattus norvegicus [10]): 205 mmHg; BP (Rattus norvegicus [11]): 204 mmHg; BP (Rattus norvegicus [14]): 202 mmHg; BP (Rattus norvegicus [15]): 208 mmHg; BP (Rattus norvegicus [16]): 207 mmHg
CC(=O)NCCn1nc(-c2ccc(Cl)cc2)c(-c2ccc(Cl)cc2)c(C(C)=O)c1=O	149 mmHg			220 mmHg	145 mmHg			146 mmHg			136 mmHg	
CC(=O)c1c(-c2ccc(F)cc2)c(-c2ccc(F)cc2)nn(CCO)c1=O	138 mmHg			186 mmHg	180 mmHg			160 mmHg			166 mmHg	
Br.CC(=O)c1c(-c2ccc(Cl)cc2)c(-c2ccc(Cl)cc2)nn(CCN)c1=O												BP (Rattus norvegicus [18]): 177 mmHg; BP (Rattus norvegicus [19]): 194 mmHg; BP (Rattus norvegicus [20]): 183 mmHg; BP (Rattus norvegicus [21]): 162 mmHg; BP (Rattus norvegicus [22]): 184 mmHg
CC(=O)c1c(-c2ccc(Cl)cc2)c(-c2ccc(Cl)cc2)nn(CCN(C)C)c1=O		182 mmHg	182 mmHg	201 mmHg	144 mmHg	199 mmHg	193 mmHg	179 mmHg	164 mmHg	167 mmHg	155 mmHg	
CN(C)c1ccc(-c2c(-c3ccc(Cl)cc3)c(-c3ccc(Cl)cc3)nn(CCO)c2=O)cc1.Cl	184 mmHg			223 mmHg	208 mmHg			199 mmHg			188 mmHg	Heart rate (Rattus norvegicus [23]): Increased heart rate
N#Cc1c(O)nnc(-c2ccc(Cl)cc2)c1-c1ccc(Cl)cc1				205 mmHg	175 mmHg						173 mmHg	Heart rate (Rattus norvegicus [24]): 0; BP (Rattus norvegicus [25]): 177 mmHg; BP (Rattus norvegicus [26]): 171 mmHg
COCCn1nc(-c2ccc(Cl)cc2)c(-c2ccc(Cl)cc2)c(C(C)=O)c1=O	142 mmHg			186 mmHg	158 mmHg			148 mmHg			144 mmHg	
